Laboratory results from publication PMC8867396 (Nature, 2021).
Where two headings read alike, the source gives them in different places.

Experiments:
σ1 receptor = σ1 receptor (Homo sapiens, UniProt Q99720); test: Competition binding versus σ1 receptor; conditions: read-out: Ki (nM) σ1
human σ2 receptor = human σ2 receptor (Homo sapiens, UniProt Q5BJF2); test: Competition binding of [3H]-DTG in Expi293 membranes expressing σ2 receptor; conditions: for Selectivity (σ1/σ2): ratio of σ1 Ki to σ2 Ki
Procedure, shortened: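 σ2-expressing Expi293 membranes were made by osmotic lysis (20 mM HEPES pH 7.5, 2 mM MgCl2), spun at 20,000 × g, and kept in 50 mM Tris pH 8.0 at −80 °C. Assay buffer: 50 mM Tris pH 8.0, 0.1% BSA, 10 nM [3H]-DTG and graded competitor; 37 °C, 90 min. 10 μM haloperidol set nonspecific binding. Filtration, scintillation counting; Ki by Cheng-Prusoff using measured probe Kd.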

[1] = system: σ2 mutants (His21, Gln77); test: Competition binding in σ2 receptor mutants disrupting water coordination; design: species or system human
Procedure, shortened: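 Expi293 membranes carrying wild-type or mutant σ2 (lysed osmotically in 20 mM HEPES pH 7.5, 2 mM MgCl2; pellet at 20,000 × g), in 50 mM Tris pH 8.0, 0.1% BSA, with 10 nM [3H]-DTG and graded competitor. Incubated 37 °C, 90 min, shaking. Filtered on PEI-soaked glass fibre, scintillation counted. Nonspecific binding with 10 μM haloperidol. Ki by Cheng-Prusoff; three technical replicates, mean ± SEM.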

[2] = Pharmacokinetics in male CD-1 mice, plasma and brain; assay type: in vivo; conditions: 10 mg/kg subcutaneous
SNI mice = test: Spared nerve injury; assay type: in vivo; conditions: for anti-allodynic effect, mechanical thresholds versus vehicle: systemic (subcutaneous) administration to SNI mice
Procedure, shortened: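 Spared nerve injury under isoflurane: two sciatic branches ligated and transected, sural nerve intact; mice tested 7–14 days later. Test compound (10, 20 or 30 mg/kg) or vehicle (saline, cyclodextrin, kolliphor) given subcutaneously, random assignment. Hindpaw von Frey thresholds by up-down method at 1, 24, 48 h. Thresholds normalized to each mouse's post-SNI baseline; n = 5–10; ANOVA with Dunnett's test.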

mice = test: Rotarod; assay type: in vivo; conditions: 1 hour or 24 hours post-injection; Z1665845742 10 mg/kg, Z4857158944 20 mg/kg, Z4446724338 10 mg/kg
[3] = read-out: Ki (nM) σ2, competition with 10 nM [3H]-DTG

σ1 receptor, sequence (Q99720 whole entry, species assumed): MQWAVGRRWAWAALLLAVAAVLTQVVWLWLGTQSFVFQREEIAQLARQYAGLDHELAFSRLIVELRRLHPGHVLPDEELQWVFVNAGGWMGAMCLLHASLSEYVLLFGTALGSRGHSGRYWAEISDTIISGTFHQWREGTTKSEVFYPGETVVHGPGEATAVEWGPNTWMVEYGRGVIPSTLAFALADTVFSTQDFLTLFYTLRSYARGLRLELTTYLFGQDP
human σ2 receptor, sequence (Q5BJF2 whole entry): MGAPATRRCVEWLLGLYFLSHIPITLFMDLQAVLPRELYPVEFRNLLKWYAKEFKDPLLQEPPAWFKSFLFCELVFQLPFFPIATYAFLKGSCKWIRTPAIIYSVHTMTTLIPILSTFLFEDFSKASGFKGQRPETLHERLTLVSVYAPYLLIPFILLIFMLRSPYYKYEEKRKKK

Compound	Ki (σ1 receptor) [nM]	Selectivity (σ1/σ2) (human σ2 receptor)	Ki (human σ2 receptor; [3]) [nM]	other results
CC(C)CCO[C@@H]1CCN(C[C@H]2CC3(CCCCC3)CO2)C1 [ZINC001196519317]	13.4	5.6	2.4	
O[C@@H](COCc1ccccc1F)CN1CC(Cc2ccccc2C(F)(F)F)C1 [ZINC001254761628]	53	11.3	4.7	
C[C@@H](C(=O)N(C)Cc1cccc(F)c1)N1CC=C(c2c[nH]c3ncccc23)CC1 [ZINC000533478938]	1470	43	34.5	
Cc1ccc(CC2CN(CC3(O)CCSCC3)C2)cc1 [ZINC000656714762]	4.6	0.1	67.8	
C1=C(c2c[nH]c3ncccc23)CCN(CCCc2ccccc2)C1 [Z1241145220]				Ki (human σ2 receptor; read-out: σ2 Ki (affinity)): 3.7 nM; reduction of affinity on mutation ([1]; Gln77 mutant versus wild-type σ2): about 10 fold; reduction of affinity on mutation ([1]; His21 mutant versus wild-type σ2): about 10 fold
c1ccc(CCCN2CCC(c3nnc4ccccn34)CC2)cc1 [Z163048780]				Ki (human σ2 receptor; read-out: σ2 Ki (affinity)): > 10000 nM
Cc1ccc([C@H]2CCN(CC3(O)CCC3)C2)c(C)c1 [ZINC000348332392]	2.9	0.1	33.7	
COc1cccc2c1CCCC2CCCN1CCN(C2CCCCC2)CC1 (stereo not shown) [PB28, reference compound]				AUC0→t (AUClast) ([2]; brain): 229000 ng·min/mL (g); AUC0→∞ (AUCinf_obs) ([2]; brain): 240000 ng·min/mL (g); Cmax ([2]; brain): 948 ng/mL (g); Kel (Lambda_z) ([2]; brain): 0.00706 min⁻¹; T1/2 (HL_Lambda_z) ([2]; brain): 1.64 h; Tmax ([2]; brain): 1 h; AUC0→t (AUClast) ([2]; plasma): 8640 ng·min/mL (g); AUC0→∞ (AUCinf_obs) ([2]; plasma): 45900 ng·min/mL (g); Cmax ([2]; plasma): 42 ng/mL (g); Kel (Lambda_z) ([2]; plasma): 0.000937 min⁻¹; T1/2 (HL_Lambda_z) ([2]; plasma): 12.3 h; Tmax ([2]; plasma): 1 h; mice in which anti-allodynic effects were observed (SNI mice; systemic injection, 30 mg/kg): 60%
CCCN1CCC=C(c2cc(-c3ccc(C)cc3)no2)C1 [PD-144418]				anti-allodynic effect, mechanical thresholds versus vehicle (SNI mice): anti-allodynia; anti-allodynia 24 or 48 hours post-injection (SNI mice; tested at 1, 24 and 48 hours after dosing): not sustained
CC[C@@H](CO)N1CCC(CCc2ccc(F)cc2F)CC1 [ZINC001460312963]	1.7	0.3	5.2	
CC(C)(NCc1ccc2c(c1)OCCO2)[C@H](O)c1ccccc1 [ZINC000895657866]	990	46	21.4	
O[C@@]1(CNCc2cccc3c2OCC3)CCc2ccccc21 [ZINC000921927365]	1190	18	67.3	
OC(CCc1ccccc1)CN1CCC(c2nnc3ccccn23)CC1 (stereo not shown) [Z1665798906]				σ2 activity in words (human σ2 receptor): σ2 inactive
Cc1ccc(CCC2CCN(C(=O)CN3C[C@@H]4CC[C@@H](O)[C@H]4C3)CC2)cc1 [ZINC000544117725]	16.2	1.6	10	
OC(CCc1ccccc1)CN1CC=C(c2c[nH]c3ncccc23)CC1 (stereo not shown) [Z1665845742]				sedation or motor impairment on the rotarod (mice): No sedation or motor impairment; AUC0→t (AUClast) ([2]; brain): 436000 ng·min/mL (g); AUC0→∞ (AUCinf_obs) ([2]; brain): 509000 ng·min/mL (g); Cmax ([2]; brain): 3150 ng/mL (g); Kel (Lambda_z) ([2]; brain): 0.000928 min⁻¹; T1/2 (HL_Lambda_z) ([2]; brain): 12.4 h; Tmax ([2]; brain): 0.333 h; AUC0→t (AUClast) ([2]; plasma): 99000 ng·min/mL (g); AUC0→∞ (AUCinf_obs) ([2]; plasma): 112000 ng·min/mL (g); Cmax ([2]; plasma): 968 ng/mL (g); Kel (Lambda_z) ([2]; plasma): 0.00374 min⁻¹; T1/2 (HL_Lambda_z) ([2]; plasma): 3.08 h; Tmax ([2]; plasma): 0.333 h; anti-allodynic effect, mechanical thresholds versus vehicle (SNI mice): anti-allodynic; selectivity for σ2 over σ1 (human σ2 receptor): 47 fold; Ki (human σ2 receptor; read-out: σ2 Ki (affinity)): 5 nM
CC1CCC(O)(CN2CC(Cc3ccc(F)c(F)c3)C2)CC1 (stereo not shown) [ZINC000548355486]	4.9	2	2.4	
C1=C(c2c[nH]c3ccccc23)CCN(CCCc2ccccc2)C1 [Z295861754]				decrease in σ2 affinity (human σ2 receptor; versus parent Z1241145220): 8 fold
C[C@@H](c1ccccc1)[C@@H](O)CN1CCC(c2c[nH]c3ncccc23)CC1 [ZINC000450573233]	128	30	4.3	
N/C(=N\Cc1ccc(F)cc1Br)NCC1CCC1 [ZINC000170908795]	32.7	4.9	6.7	
Fc1c(CN2CCN(C[C@@H]3CCCO3)CC2)ccc(Br)c1Cl [ZINC001237901728]	1.6	0.1	27	
